Experimental data taken from ChEMBL document CHEMBL4390698, “Targeted delivery of atorvastatin via asialoglycoprotein receptor (ASGPR)” (Bioorg Med Chem, 2019).
Activity calls are given as the source filed them. The calls are words filed in the database; no cut-off is given here.

Experiments:
[1] = target: T1, 3-hydroxy-3-methylglutaryl-coenzyme A reductase (Homo sapiens) (UniProt P04035); assay: Inhibition of HMG CoA reductase (unknown origin) in pH 4.5 PBS in presence of NADPH incubated for 10 mins
T1 sequence (whole entry): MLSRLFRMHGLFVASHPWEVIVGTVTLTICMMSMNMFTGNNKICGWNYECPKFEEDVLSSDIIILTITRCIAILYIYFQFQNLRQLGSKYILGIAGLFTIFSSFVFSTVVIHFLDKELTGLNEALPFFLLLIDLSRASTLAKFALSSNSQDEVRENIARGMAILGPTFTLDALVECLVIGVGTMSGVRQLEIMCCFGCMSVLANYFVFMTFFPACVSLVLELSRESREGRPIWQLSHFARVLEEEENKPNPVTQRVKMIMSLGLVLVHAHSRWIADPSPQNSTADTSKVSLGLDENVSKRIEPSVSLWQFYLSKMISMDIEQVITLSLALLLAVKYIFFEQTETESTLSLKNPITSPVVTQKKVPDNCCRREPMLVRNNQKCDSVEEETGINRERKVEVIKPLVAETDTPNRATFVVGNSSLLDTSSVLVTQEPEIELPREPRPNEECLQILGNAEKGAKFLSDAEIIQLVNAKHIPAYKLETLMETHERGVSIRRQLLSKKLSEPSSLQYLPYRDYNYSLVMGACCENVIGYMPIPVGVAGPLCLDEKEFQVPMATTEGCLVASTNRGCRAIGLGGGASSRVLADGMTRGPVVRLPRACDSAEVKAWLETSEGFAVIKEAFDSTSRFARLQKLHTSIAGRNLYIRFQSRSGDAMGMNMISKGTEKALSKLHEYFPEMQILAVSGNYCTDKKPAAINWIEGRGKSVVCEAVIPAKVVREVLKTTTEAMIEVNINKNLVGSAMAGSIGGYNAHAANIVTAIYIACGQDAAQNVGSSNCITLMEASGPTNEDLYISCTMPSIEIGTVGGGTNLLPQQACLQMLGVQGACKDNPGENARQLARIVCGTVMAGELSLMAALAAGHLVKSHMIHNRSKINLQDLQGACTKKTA
In short: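 Commercial HMG-CoA reductase kit, run on conjugates first hydrolysed as in the esterase procedure (pH 7.40 esterase, or pH 4.50 then pH 7.40 esterase). Absorbance at 340 nm was read kinetically for 10 min. Activity was computed from ΔA340/min (sample minus blank) using NADPH ε 6.22 mM⁻¹cm⁻¹ ×2, 0.6 mg/mL enzyme, 12×10^-3 mL enzyme, 0.2 mL total volume and 0.55 cm path.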

[2] = target: T1, 3-hydroxy-3-methylglutaryl-coenzyme A reductase (Homo sapiens); assay: Inhibition of HMG CoA reductase in human Hep3G cells assessed as increase in LDL receptor expression at 25 uM incubated for 48 hrs by immunofluorescence method; type: cell-based; settings: in the assay text read “Hep3B” for “Hep3G”
In short: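 Hep3B cells seeded 2×10^5 cells/cm2 and treated 24 h later at 25 μM final (from 10 mM stocks) for 48 h. Harvested cells were stained with anti-LDL receptor primary (1/100, 30 min RT), then goat anti-mouse IgG (1/2000, 30 min RT, dark), and analysed by flow cytometry. Triplicate; two-tailed t test.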

[3] = Drug uptake in human Hep3B cells assessed as ASGPR-mediated cellular uptake at 90 uM incubated for 3 hrs by UV spectrum and mass spectroscopic method relative to atorvastatin; type: ADME, cell-based
In short: (§1)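 Hep3B cells in EMEM/10% FBS, 37 °C, 5% CO2, seeded 1×10^4 cells/cm2. After 24 h, compound was added from 18 mM stocks to a final 90 μM, with or without 90 mM GalNac co-added, for 3 h. Cells were rinsed, trypsinised and pelleted, then extracted with methanol/DCM. Supernatant was read by UV and mass spectra, and amounts were taken from standard curves.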

[4] = Drug metabolism assessed as esterase (unknown origin)-mediated atorvastatin release in pH 7.4 PBS buffer incubated for 3 to 24 hrs by mass spectrometry; type: ADME; settings: human
In short: (§2)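 Porcine liver esterase hydrolysis; DMSO stocks 3.5 mM. pH 7.40 route: stock diluted into PBS pH 7.40 containing 0.5 mg/mL esterase, 37 °C, sampled at 0 h, 3 h and 24 h. pH 4.50 route: PBS pH 4.50 at 37 °C for 24 h, pH raised to 7.40 with NaOH, PBS pH 7.40 containing 1.0 mg/mL esterase added, 37 °C one day. Reactions quenched with DCM; DCM layer analysed by mass spectrometry.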

[5] = Drug uptake in human Hep3B cells assessed as ASGPR-mediated cellular uptake at 90 uM incubated for 3 hrs in presence of 90 mM GalNac by UV spectrum and mass spectroscopic method relative to atorvastatin; type: ADME, cell-based; in short: as §1
[6] = target: T1, 3-hydroxy-3-methylglutaryl-coenzyme A reductase (Homo sapiens); assay: Inhibition of HMG CoA reductase (unknown origin) using hydrolyzed product of compound in presence of NADPH incubated for 24 hrs in pH 4.5 PBS followed by incubation in pH 7.4 for 24 hrs in presence of esterase
[7] = Drug metabolism assessed as esterase (unknown origin)-mediated atorvastatin release in pH 4.5 PBS buffer incubated for 3 to 24 hrs by mass spectrometry; type: ADME; settings: human; in short: as §2

SMILES	inhibition [1]	inhibition [2]	fold change (FC) [3]	Drug metabolism [4]	Drug uptake [5]	inhibition [6]	Drug metabolism [7]
CC(C)c1c(C(=O)Nc2ccccc2)c(-c2ccccc2)c(-c2ccc(F)cc2)n1CC[C@@H](O)C[C@@H](O)CC(=O)O	Active	Active					
CC(=O)N[C@H]1[C@H](OCCn2cc(COC(=O)C[C@H](O)C[C@H](O)CCn3c(-c4ccc(F)cc4)c(-c4ccccc4)c(C(=O)Nc4ccccc4)c3C(C)C)nn2)O[C@H](CO)[C@H](O)[C@@H]1O	inactive	Active	1.4	Metabolite_Detected	Not Active	inactive	
CC(=O)N[C@H]1[C@H](OCCn2cc(COC(=O)C[C@H]3C[C@@H](CCn4c(-c5ccc(F)cc5)c(-c5ccccc5)c(C(=O)Nc5ccccc5)c4C(C)C)OC(C)(C)O3)nn2)O[C@H](CO)[C@H](O)[C@@H]1O	inactive	Active	5.1	Metabolite_Notdetected	Not Active	inactive	Metabolite_Detected
